Data set [1] has as its system Candida albicans. In words: Antifungal activity against Candida albicans ATCC MYA-2876 after 48 hrs by CLSI M27-A3 method. The settings on record: ATCC MYA-2876, 48 h. The format is functional.
Data set [2] has as its system Candida albicans. The data set can be described thus: Antifungal activity against Candida albicans ATCC MYA-90819 after 48 hrs by CLSI M27-A3 method. The format is functional. The following applies: ATCC MYA-90819, 48 h.
Data set [3] deals with Candida albicans. The data set can be described thus: Antifungal activity against Candida albicans ATCC MYA-2310 after 48 hrs by CLSI M27-A3 method. The data set is classed as functional. The following applies: ATCC MYA-2310, 48 h.
Data set [4] has as its system Candida albicans. The data set can be described thus: Antifungal activity against Candida albicans ATCC MYA-1237 after 48 hrs by CLSI M27-A3 method. The settings on record: ATCC MYA-1237, 48 h. The data set is classed as functional.
Data set [5] concerns Candida albicans. In words: Antifungal activity against Candida albicans ATCC MYA-1003 after 48 hrs by CLSI M27-A3 method. The data set is classed as functional. The settings on record: ATCC MYA-1003, 48 h.
The next data set relates to Nakaseomyces glabratus. The data set can be described thus: Antifungal activity against Candida glabrata ATCC 2001 after 48 hrs by CLSI M27-A3 method. The format is functional. The following applies: CBS 138, 48 h.
For another data set, the system named is Candida parapsilosis. The data set can be described thus: Antifungal activity against Candida parapsilosis ATCC 22019 after 48 hrs by CLSI M27-A3 method. The format is functional. The following applies: Lodderomyces parapsilosis, ATCC 22019, 48 h.
The test system of a further data set is Aspergillus flavus. The data set can be described thus: Antifungal activity against Aspergillus flavus ATCC MYA-3631 after 48 hrs by CLSI M38-A2 method. The format is functional. The following applies: ATCC MYA-3631, 48 h.
A further data set concerns Aspergillus nidulans. In words: Antifungal activity against Aspergillus nidulans ATCC 38163 after 48 hrs by CLSI M38-A2 method. The data set is classed as functional. The settings on record: ATCC 38163, 48 h.
Data set [6] relates to Candida albicans. The data set can be described thus: Fungistatic activity against Candida albicans ATCC 64124 assessed as reduction in fungal population at MIC upto 24 hrs by time kill assay. The format is functional, organism-based.
For data set [7], the system named is Candida albicans. The data set can be described thus: Fungicidal activity against Candida albicans ATCC 64124 assessed as reduction in fungal population at 2 times MIC after 24 to 48 hrs by time kill assay. The data set is classed as functional.
A further data set has as its system A549. In words: Cytotoxicity against human A549 cells assessed as reduction in cell survival after 24 hrs by resazurin assay. The format is cell-based. The settings on record: A549, 24 h. Put shortly:
(§1)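 Human A549 cells treated 24 h; BEAS 2B cells treated 6 h or 24 h. DMSO-treated cells served as negative control and Triton X-treated cells as positive control. Read-out was cell survival.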
(In general: Alamar Blue is a resazurin reagent that responds to reducing activity.)

Data set [8] in a line: Cytotoxicity against human BEAS2B cells assessed as reduction in cell survival after 6 hrs by resazurin assay. The data set is classed as cell-based. The settings on record: beas-2b. Put shortly:
as §1

Data set [9] in a line: Cytotoxicity against human BEAS2B cells assessed as reduction in cell survival after 24 hrs by resazurin assay. The data set is classed as cell-based. The settings on record: BEAS-2B. Put shortly:
as §1

Data set [10] has as its system Candida albicans. In words: Induction of ROS production in Candida albicans ATCC 10231 at 1 to 2 times MIC after 1 hr by DCFH-DA probe based fluorescence microscopy. The data set is classed as functional, organism-based.
In data set [11] the test system is Candida albicans. In words: Fungistatic activity against Candida albicans ATCC 64124 assessed as reduction in fungal population at MIC after 24 hrs by time kill assay.
In data set [12] the test system is Candida albicans. The data set can be described thus: Antifungal activity against Candida albicans ATCC 64124 after 48 hrs by CLSI M27-A3 method. The following applies: ATCC 64124, 48 h. The data set is classed as functional.
In data set [13] the test system is Candida albicans. The data set can be described thus: Antifungal activity against Candida albicans ATCC 10231 after 48 hrs by CLSI M27-A3 method. The data set is classed as functional. The following applies: ATCC 10231, 48 h.
For the next data set, the system named is Pichia kudriavzevii. The data set can be described thus: Antifungal activity against Candida krusei ATCC 6258 after 48 hrs by CLSI M27-A3 method. The format is functional. The following applies: ATCC 6258, 48 h.
The test system of the next data set is Aspergillus terreus. In words: Antifungal activity against Aspergillus terreus ATCC MYA3633 after 48 hrs by CLSI M38-A2 method. The format is functional. The settings on record: ATCC MYA3633, 48 h.

Structures are written as SMILES. In brackets after ≈: the same amount, converted by molar mass. Activity calls are given as the source filed them. The rule behind the calls is not given here.

Usually MIC stands for the least concentration at which growth counts as inhibited. A lower MIC goes with a more susceptible organism. As a reminder, the IC50 is the concentration that inhibits the measured activity by half.

As to `CN1CCN(c2ccc3[nH]c(-c4ccc5[nH]c(-c6ccc(O)cc6)nc5c4)nc3c2)CC1` [HOECHST 33258], the MIC in the data set on Candida albicans [1] is 7.8 µg/mL (≈ 18.4 µM); in the data set with Candida albicans [2], 7.8 µg/mL (≈ 18.4 µM); against Candida albicans [3], 3.9 µg/mL (≈ 9.19 µM); against Candida albicans [4], 3.9 µg/mL (≈ 9.19 µM); against Candida albicans [5], 7.8 µg/mL (≈ 18.4 µM); in the data set with Nakaseomyces glabratus, 0.975 µg/mL (≈ 2.3 µM). Besides, the MIC was 0.975 µg/mL (≈ 2.3 µM) in the data set on Candida parapsilosis, 31.2 µg/mL (≈ 73.5 µM) against Aspergillus flavus and 1.95 µg/mL (≈ 4.59 µM) against Aspergillus nidulans. Further, the result in the data set on Candida albicans [6] and in the data set with Candida albicans [10] was Active. In addition, the Activity in the data set with Candida albicans [7] is 5 log10CFU; in data set [8] it was “Non-toxic”; in the data set on Candida albicans [11] it was 1 log10CFU. The IC50 (with A549; in data set [9]) was no less than 31.2 µg/mL throughout.
On to `CCOc1ccc(-c2nc3cc(-c4nc5cc(N6CCN(C)CC6)ccc5[nH]4)ccc3[nH]2)cc1`, for which the MIC in the data set on Candida albicans [12], against Candida albicans [1], in the data set with Candida albicans [2], against Candida albicans [3], in the data set on Candida albicans [4] and with Candida albicans [13] was 7.8 µg/mL (≈ 17.2 µM) throughout. Besides, the minimum inhibitory concentration (MIC) against Candida albicans [5] amounted to 15.6 µg/mL (≈ 34.5 µM); against Nakaseomyces glabratus it was 7.8 µg/mL (≈ 17.2 µM); with Pichia kudriavzevii, 7.8 µg/mL (≈ 17.2 µM); against Candida parapsilosis it was 3.9 µg/mL (≈ 8.62 µM); in the data set on Aspergillus flavus, 31.2 µg/mL (≈ 68.9 µM); against Aspergillus nidulans, 3.9 µg/mL (≈ 8.62 µM). 7.8 µg/mL (≈ 17.2 µM) was the least that counted as inhibitory in the data set with Aspergillus terreus (MIC). In addition, the result in the data set on Candida albicans [6] and in the data set with Candida albicans [10] was Active. Further, the Activity in the data set on Candida albicans [7] was 5 log10CFU; in [8] it was “Non-toxic”; with Candida albicans [11], 1 log10CFU. Further, the figures for the IC50 (in the data set on A549; in [9]) were 0.98 µg/mL (≈ 2.17 µM) and 1.95 µg/mL (≈ 4.31 µM), respectively.
For `COc1ccc(-c2nc3cc(-c4nc5cc(N6CCN(C)CC6)ccc5[nH]4)ccc3[nH]2)cc1`, the MIC with Candida albicans [12] was 31.2 µg/mL (≈ 71.1 µM); with Candida albicans [1], 15.6 µg/mL (≈ 35.6 µM); in the data set with Candida albicans [2] it was 15.6 µg/mL (≈ 35.6 µM); in the data set with Candida albicans [3] it was 7.8 µg/mL (≈ 17.8 µM); in the data set on Candida albicans [4], 15.6 µg/mL (≈ 35.6 µM); in the data set on Candida albicans [13] it was 15.6 µg/mL (≈ 35.6 µM). Further, the MIC in the data set with Candida albicans [5] was greater than 31.2 µg/mL; in the data set with Nakaseomyces glabratus it was 3.9 µg/mL (≈ 8.89 µM); in the data set on Pichia kudriavzevii it was 31.2 µg/mL (≈ 71.1 µM); against Candida parapsilosis, 3.9 µg/mL (≈ 8.89 µM); in the data set on Aspergillus flavus, 31.2 µg/mL (≈ 71.1 µM); with Aspergillus nidulans, 15.6 µg/mL (≈ 35.6 µM). In the data set with Aspergillus terreus, this compound registered an MIC of 15.6 µg/mL (≈ 35.6 µM). The IC50 was found to be 0.98 µg/mL (≈ 2.23 µM) in the data set with A549 and 1.95 µg/mL (≈ 4.45 µM) in data set [9]. Moreover, the Activity result in data set [8] is given as “Non-toxic”.
Regarding `C#CCOc1ccc(-c2nc3ccc(-c4nc5ccc(N6CCN(C)CC6)cc5[nH]4)cc3[nH]2)cc1`, the MIC against Candida albicans [12] is 31.2 µg/mL (≈ 67.5 µM); against Candida albicans [1] it was 7.8 µg/mL (≈ 16.9 µM); with Candida albicans [3] it was 7.8 µg/mL (≈ 16.9 µM); in the data set with Candida albicans [4] it was greater than 31.2 µg/mL; against Candida albicans [13], 7.8 µg/mL (≈ 16.9 µM); in the data set with Nakaseomyces glabratus it was 7.8 µg/mL (≈ 16.9 µM). Moreover, the MIC in the data set with Pichia kudriavzevii was 7.8 µg/mL (≈ 16.9 µM); in the data set on Candida parapsilosis it was 1.95 µg/mL (≈ 4.22 µM); in the data set with Aspergillus flavus, greater than 31.2 µg/mL. Besides, the IC50 in the data set on A549 was 15.6 µg/mL (≈ 33.7 µM); in data set [9], 0.98 µg/mL (≈ 2.12 µM). Also, the Activity result in data set [8] is on record as “Non-toxic”.
For the compound `CCCCCN1CCN(c2ccc3nc(-c4ccc5nc(-c6ccc(OC)cc6)[nH]c5c4)[nH]c3c2)CC1`, the MIC in the data set on Candida albicans [12], against Candida albicans [1], in the data set on Candida albicans [2], with Candida albicans [3], with Candida albicans [4] and against Candida albicans [13] was greater than 31.2 µg/mL each time. For the same compound, the MIC against Candida albicans [5] was greater than 31.2 µg/mL; in the data set on Nakaseomyces glabratus, greater than 31.2 µg/mL; against Pichia kudriavzevii, greater than 31.2 µg/mL; against Candida parapsilosis, 15.6 µg/mL (≈ 31.5 µM); in the data set on Aspergillus flavus, greater than 31.2 µg/mL; against Aspergillus nidulans, greater than 31.2 µg/mL. In the data set on Aspergillus terreus, this compound yielded an MIC greater than 31.2 µg/mL.

The record behind these values is ChEMBL document CHEMBL3817731, “Synthesis and investigation of novel benzimidazole derivatives as antifungal agents” (Bioorg Med Chem, 2016).
